What all share (type): functional, cell-based
In one test the test system is CCRF-CEM. The test is described as follows: Inhibitory concentration required to inhibit human T-lymphoblast CEM cells proliferation. In outline:
(§1)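 Human T-lymphocyte cells seeded at 300000–500000 cells/mL and mixed 1:1 with serial compound dilutions. Incubated 3 days at 37 °C, then cell number counted with a Coulter counter. IC50 taken as the concentration giving 50% inhibition of proliferation, as mean ± SE from dose–response curves of at least three independent experiments.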

The subject of a further test is FM3A. The test can be described thus: Inhibitory concentration required to inhibit murine mammary carcinoma FM3A cells proliferation. The conditions noted are these: Mus musculus. In outline: (§2)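 Murine cells were suspended at 300000–500000 cells/mL and added 1:1 to wells holding serial dilutions of compound. Cells were counted by Coulter counter after 2 days at 37 °C. IC50 is the concentration inhibiting cell proliferation by 50%, given as mean ± SE from dose–response curves of at least three independent experiments.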

A further test has as its system L1210. The test can be described thus: Inhibitory concentration required to inhibit murine leukemia L1210 cells proliferation. The note with it: Mus musculus. In outline:
as §2

Another test concerns MOLT-4. The test is described as follows: Inhibitory concentration required to inhibit human T-lymphoblast Molt4 cells proliferation. In outline: as §1

Structures are written as SMILES.

Take `C=C1CC(COc2cc(C(=O)O)n(C)n2)(c2ccc(Cl)cc2)OC1=O` (stereo unspecified): the half-maximal inhibitory concentration (IC50) (in general, the concentration that inhibits the measured activity by half) in the test with CCRF-CEM came out at 57.9 µM; with FM3A it was 99.2 µM; with L1210 it was 13 µM; with MOLT-4, 46.9 µM.
Regarding `C=C1CC(C)(COc2cc(C(=O)O)n(C)n2)OC1=O` (stereo unspecified), the 50% inhibitory concentration (IC50) in the test on CCRF-CEM worked out at 402 µM; in the test with FM3A, 755 µM; in the test on L1210 it was 522 µM; in the test with MOLT-4, 746 µM.
The corresponding values for `C=C1CC(COc2cc(C(=O)O)n(C)n2)(c2ccccc2)OC1=O` (stereo unspecified) are 174 µM, 189 µM, 107 µM and 189 µM.
For `C=C1CC(COc2cc(C(=O)O)n(C)n2)(c2ccc(-c3ccccc3)cc2)OC1=O` (stereo unspecified) the same measures were 18.5 µM, 42 µM, 14.8 µM and 9.4 µM.

These data come from ChEMBL document CHEMBL1149173, “Design, synthesis, and biological evaluation of hybrid molecules containing alpha-methylene-gamma-butyrolactones and polypyrrole minor groove binders” (J Med Chem, 2004).
